Shown are actives, neighbours in structure and some others; about 1.2% of the full set was active somewhere.
SR-BI HDL uptake: inhibitors of SR-BI mediated HDL lipid uptake, primary screen, ldlA[mSR-BI] cells, fluorescence, single point | Scavenger receptor class B member 1 (Mus musculus), Q61009 | ldlA[mSR-BI] CHO cells, DiI-HDL uptake fluorescence, 3 h | inhibition, % at 12.5 µM | 320,000 tested, 0.96% active | AID 488896, 2010;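 active = mean replicate inhibition of at least 70% and a set share of replicates each scoring 70 or more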;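 note: 0% = median of neutral control wells and 100% = median of positive control wells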
Target sequence (Q61009 whole entry, looked up): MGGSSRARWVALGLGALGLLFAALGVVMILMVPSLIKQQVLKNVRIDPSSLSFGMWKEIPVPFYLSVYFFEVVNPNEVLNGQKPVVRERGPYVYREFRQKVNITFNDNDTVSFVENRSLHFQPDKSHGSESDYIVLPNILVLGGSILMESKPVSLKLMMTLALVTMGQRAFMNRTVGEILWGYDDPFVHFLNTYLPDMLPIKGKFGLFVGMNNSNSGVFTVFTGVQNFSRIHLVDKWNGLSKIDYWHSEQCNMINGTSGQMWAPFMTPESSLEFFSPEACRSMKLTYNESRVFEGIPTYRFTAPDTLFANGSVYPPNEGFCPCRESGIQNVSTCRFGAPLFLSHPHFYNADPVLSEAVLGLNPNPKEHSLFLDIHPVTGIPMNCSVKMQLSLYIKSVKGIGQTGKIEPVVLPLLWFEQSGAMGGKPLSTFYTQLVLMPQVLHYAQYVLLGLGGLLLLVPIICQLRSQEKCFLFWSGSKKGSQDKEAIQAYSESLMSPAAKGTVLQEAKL
Efflux pump mplx: inhibitors of Candida efflux pumps in yeast, primary screen, S. cerevisiae, Nile Red, multiplex; S. cerevisiae Candida pump triplex; inhibition, % at 10 µM; 330,000 tested, 0.44% active; AID 485275, 2010;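 active = plate passing quality check with inhibition over a set limit, or well fluorescence over plate mean plus 4 SD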;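 note: Nile Red retained in pooled yeast measured as flow cytometry median fluorescence; 0% = buffer negative control and 100% = Enniatin B positive control; higher means more Nile Red kept so more efflux inhibition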
CaV13 FRET inh: Primary screen for inhibitors of IQ motif and Ca2+-dependent inactivation inhibitor domain binding in CACNA1D, Förster resonance energy transfer in living cells, …; HEK cells, CFP/YFP FRET ICDI-IQ, plate reader, 10 min; percent FRET-ratio fall versus neutral wells; inhibition, % at 12.3 µM; 340,000 tested, 0.098% active;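 active = mean replicate inhibition of at least 30% and at least 1% of replicates passing that level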;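 note: 0% = median of the neutral control wells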
FN deposit inh: inhibitors of fibronectin matrix deposition, primary screen, AH1F cells, Alexa488-fibronectin fluorescence, plate reader; AH1F fibroblasts, overnight; inhibition, % at 12.6 µM; 350,000 tested, 0.086% active;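 active = mean inhibition across replicates of 30% or more, regardless of how many single replicates reach that level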;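 note: positive control wells lacked labelled fibronectin entirely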
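Material: AH1F fibroblasts assembling fluorescent fibronectin matrix; amount: 10000 AH1F cells/well; medium: DMEM, 2% serum; reagent: Alexa488-fibronectin, 24 nM final in well; dosing: single compound dose, delivered by pin transfer; incubation: 1 h adhesion, overnight exposure; detection: fluorescence after three HBSS washes, excitation 485 nm, emission 525 nm; measure: fibronectin deposition inhibition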
SR-BI uptake up: activators of SR-BI mediated DiI-HDL uptake, primary screen, ldlA[mSR-BI] CHO cells, DiI fluorescence; activation, % at 12.5 µM; 3 h; 100 = double the neutral-control signal; 320,000 tested, 0.096% active;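 active = mean replicate activation of at least 60% and every replicate at or above 60%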;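 note: 0% = median plate neutral-control signal and 100% = twice that signal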
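Test system: SR-BI-overexpressing, LDLR-lacking CHO cells; Medium: Ham's F12 with 0.5% BSA, HEPES 25 mM, pH 7.4; Schedule: 3 h, 37 °C; Technique: bottom-read fluorescence, 550/595 nm.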
Yeast cmpd fluor: counter-screen for efflux pump inhibitors: compound fluorescence | S. cerevisiae AD/pABC3, flow cytometry | 1,700 tested, 4% active | shares compounds with Efflux pump mplx | fluorescence ratio to DMSO, % at 10 µM;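 active = fluorescence ratio to DMSO above its plate's cutoff, the plate mean ratio plus 5 SD, cut at about 210% in these data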;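 note: unstained yeast with no Nile Red so the signal is compound autofluorescence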
CaMdr1 efflux inh: inhibitors of Candida albicans Mdr1 efflux, confirmation, flow cytometry, singleplex, Cherry Pick1 set | inhibition, % at 10 µM | S. cerevisiae AD/CaMDR1, Nile Red efflux | 1,700 tested, 1% active | shares compounds with Efflux pump mplx; in the data active = inhibition above about 26%;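 note: 0% = DMSO vehicle and 100% = reference inhibitor; higher means more Nile Red retained so more efflux inhibition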
Cdr2 pump inh: inhibitors of Candida albicans Cdr2 efflux pump, confirmation, S. cerevisiae AD/CaCDR2, flow cytometry, cherry pick 1, singleplex | shares compounds with Efflux pump mplx | Nile Red retention | Nile Red retention ratio vs DMSO, % at 10 µM | 1,700 tested, 4% active; in the data active = Nile Red retention ratio vs DMSO above about 190%;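 note: higher ratio means more blocking of Cdr2 efflux of the dye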
CaCdr1 efflux inh: inhibitors of Candida albicans Cdr1 efflux pump, confirmation, S. cerevisiae AD/CaCDR1, flow cytometry, cherry pick 1, singleplex; Nile Red efflux; inhibition, % at 10 µM; 1,700 tested, 1% active; shares compounds with Efflux pump mplx;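 active = inhibition above the screen-wide mean plus twice its standard deviation, cut at about 32% in these data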
Active calls of the source: *; / = not tested or not shown.

SMILES	SR-BI HDL uptake	Efflux pump mplx	CaV13 FRET inh	FN deposit inh	SR-BI uptake up	Yeast cmpd fluor	CaMdr1 efflux inh	Cdr2 pump inh	CaCdr1 efflux inh
Cc1nn(-c2ccc(N3CCCCC3)nn2)c(C)c1CCC(=O)Nc1ccc(F)cc1	49	0	-14	-8	-49	/	/	/	/
CCCn1c(=O)[nH]c(=O)c2c1nc(-c1ccc(C#N)cc1)n2CCOC	-14	0	-7	-5	14	/	/	/	/
Cc1nnc(SCc2ccc([N+](=O)[O-])cc2)o1	-10	1.0*	-6	-6	10	110	0	106	0
CC(=O)OCCn1c2nc(=O)[nH]c(=O)c-2nc2cc(C)c(C)cc21	-19	0.7*	-77	-9	19	121	0	137	1
CC(C)CC#Cc1ccc2c(c1)O[C@@H](CN(C)Cc1cccnc1)[C@@H](C)CN([C@@H](C)CO)S2(=O)=O	/	/	/	-8	/	/	/	/	/
O=C(c1cnn2c(C(F)(F)F)cc(-c3ccc(Br)cc3)nc12)N1CCOCC1	6	/	/	/	-6	/	/	/	/
CCOC(=O)c1sc(NC(=O)c2ccccc2)cc1C	46	0	-4	-11	-46	/	/	/	/
Cn1cc([N+](=O)[O-])c(C(=O)Nc2ccn(C34CC5CC(CC(C5)C3)C4)n2)n1	0	16*	-19	2	0	114	0	102	0
COc1cc2c(cc1OC)CN(C(=S)Nc1c(C)cccc1C)CC2	-10	0	-2	9	10	/	/	/	/
O=C(OCc1ccccc1)c1ccc(Br)o1	-12	1.1*	/	/	12	100	0	116	0
O=C(c1cccc(F)c1)N1C2C=CC(C2)C1(C(F)(F)F)C(F)(F)F (configuration not stated)	-14	0	-5	/	14	/	/	/	/
N#C/C(=C/c1ccncc1)c1nc2ccccc2s1	49	0	-6	2	-49	103	0	102	0
Cc1ccc2nc(-c3ccccc3)cc(C(=O)N3CCN(S(=O)(=O)c4c(C)noc4C)CC3)c2c1	35	1.1*	-3	4	-35	104	0	103	0
Cc1ccc(/C=c2\sc3nc(-c4cccs4)nn3c2=O)o1	-25	0.5*	-11	-5	25	110	0	89	0
C=CCCC(=O)Nc1nc(C)c(-c2csc(Nc3cc(OC)ccc3OC)n2)s1	56	0	-8	-4	-56	/	/	/	/
Cc1nc(S(=O)(=O)Cc2ccc(Cl)cc2)nc2c1CCC2	-12	1.9*	-2	4	12	105	0	100	0

Assay outcomes: PubChem BioAssay, several laboratories
